{
  "source": "ChEMBL document CHEMBL1150804",
  "about": "“Nonnucleoside inhibitor of measles virus RNA-dependent RNA polymerase complex activity” (Antimicrob Agents Chemother, 2007)",
  "key": {"[1]": {"experiment": "Selectivity index, ratio of CC50 for african green monkey Vero cells by Promega assay to IC50 for measles virus Edm", "format": "functional"}, "Measles morbillivirus [2]": {"test_system": "Measles morbillivirus", "experiment": "Antiviral activity against measles virus Edm in Vero cells expressing human SLAM assessed as reduction of virus yield", "format": "functional, organism-based"}, "[3]": {"experiment": "Cytotoxicity against african green monkey Vero cells expressing human SLAM by Promega assay", "format": "cell-based", "details": "chlorocebus sabaeus", "procedure,_shortened": "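LDH-release assay: 12,000 cells/well exposed 24 h at 37°C to twofold compound dilutions (top 150 μM, or 300 μM for one compound), four replicates. Formazan read at 490 nm; % viability = 100 − [(experimental − background)/(maximum − background) × 100]; four experiments.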"}, "Measles morbillivirus [4]": {"test_system": "Measles morbillivirus", "experiment": "Antiviral activity against measles virus assessed as inhibition of viral H and F protein-mediated cell-cell fusion at 150 uM", "format": "functional, organism-based", "procedure,_shortened": "(§1)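 Cells (6 × 10^5/well) transfected with 4 μg each of MV H and F plasmids; at 4 h moved into wells with twofold compound dilutions (top 150 μM). Fusion scored microscopically, photographed at 24 h; at 48 h syncytium-linked cytotoxicity measured by LDH-release assay, % vs DMSO; four replicates.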"}, "BSR T7/5 [5]": {"test_system": "BSR T7/5", "experiment": "Inhibition of measles virus RNA-dependent RNA polymerase complex activity in BSR T7/5 cells assessed as CAT promoter expression by minireplicon assay", "format": "cell-based", "details": "Measles morbillivirus", "procedure,_shortened": "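BSR T7/5 cells (5 × 10^5) transfected with MV L (0.24 μg), N (0.94 μg), P (0.29 μg) plasmids plus 2 μg CAT minigenome; controls lacked L. At 2 h, threefold compound dilutions (top 30 μM) or DMSO added.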"}, "Measles morbillivirus [6]": {"test_system": "Measles morbillivirus", "experiment": "Antiviral activity against measles virus genotype C assessed as reduction of virus yield", "format": "functional, organism-based", "procedure,_shortened": "(§2)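 Clinical MV isolates (grown on Vero-SLAM) infected at MOI 0.1 PFU/cell into 4 × 10^5 cells with threefold compound dilutions (top 37.5 μM) or DMSO at 37°C. At 36 h, cell-associated virus titered by TCID50; EC50 at 50% of DMSO yield; two experiments.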"}, "Measles morbillivirus [7]": {"test_system": "Measles morbillivirus", "experiment": "Antiviral activity against measles virus assessed as reduction of virus yield at 15 uM administered 12 hrs postinfection", "format": "functional", "design": "scale not given: the % may be the effect or the level left", "procedure,_shortened": "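One-step time-of-addition: 3 × 10^5 cells infected with MV at MOI 1.0 PFU/cell; compound (15 μM final) added at set times postinfection; DMSO controls. At 20 h postinfection, cell-associated virus harvested and titered by TCID50; two experiments.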"}, "Measles morbillivirus [8]": {"test_system": "Measles morbillivirus", "experiment": "Antiviral activity against measles virus Edm in Vero cells expressing human SLAM assessed as reduction of virus yield preincubated in culture medium for 24 hrs", "format": "functional, organism-based"}, "Measles morbillivirus [9]": {"test_system": "Measles morbillivirus", "experiment": "Antiviral activity against measles virus genotype G3 assessed as reduction of virus yield", "format": "functional, organism-based", "procedure,_shortened": "as §2"}, "Measles morbillivirus [10]": {"test_system": "Measles morbillivirus", "experiment": "Antiviral activity against measles virus assessed as inhibition of viral H and F protein-mediated cell-cell fusion at 15 uM", "format": "functional, organism-based", "procedure,_shortened": "as §1"}, "Measles morbillivirus [11]": {"test_system": "Measles morbillivirus", "experiment": "Antiviral activity against measles virus genotype D9 assessed as reduction of virus yield", "format": "functional, organism-based", "procedure,_shortened": "as §2"}, "Escherichia phage T7": {"test_system": "Escherichia phage T7", "experiment": "Inhibition of Enterobacteria phage T7 polymerase assessed as F protein synthesis by in vitro transcription/translation assay", "procedure,_shortened": "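Cell-free rabbit reticulocyte lysate with 0.5 μg T7-promoter MV F plasmid, 20 μCi [35S]methionine and 50 μM compound or DMSO, 30°C for 90 min. Products separated on 12% SDS gels and autoradiographed. Control: plasmid with F gene reversed relative to the T7 promoter.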"}, "[12]": {"test_system": "Measles virus genotype D7", "experiment": "Antiviral activity against measles virus genotype D7 assessed as reduction of virus yield", "format": "functional, organism-based", "details": "Measles morbillivirus", "procedure,_shortened": "as §2"}, "Morbillivirus canis": {"test_system": "Morbillivirus canis", "experiment": "Antiviral activity against Canine distemper virus assessed as reduction of virus yield", "format": "functional, organism-based", "procedure,_shortened": "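Virus-yield dose-response: 4 × 10^5 cells/well infected at MOI 0.1 PFU/cell (CDV stocks grown on Vero-dogSLAM) with twofold compound dilutions (top 75 μM) or DMSO; kept at 37°C with compound. At 36 h, cell-associated virus titered by TCID50 (Spearman-Karber); titers normalized to DMSO; EC50 taken at 50% of DMSO yield; two experiments.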"}, "[13]": {"experiment": "Cytotoxicity against african green monkey Vero cells expressing human SLAM assessed as reduction in viable cells after 30 hrs by trypan blue exclusion assay", "format": "cell-based", "details": "chlorocebus sabaeus", "procedure,_shortened": "(§3)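 Trypan blue exclusion: 2 × 10^5 cells/well with fivefold compound dilutions (top 500 μM), 37°C for 30 h, three replicates per concentration. Detached cells stained with trypan blue 15 min at room temperature; live cells counted on a hemacytometer; expressed vs DMSO controls; three experiments.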"}, "Measles morbillivirus [14]": {"test_system": "Measles morbillivirus", "experiment": "Antiviral activity against measles virus Alaska assessed as reduction of virus yield in presence of 10 mg/ml BSA", "format": "functional, organism-based", "procedure,_shortened": "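Specificity test with MV-Alaska: 4 × 10^5 cells infected in serum-free medium at MOI 0.1 or 0.5 PFU/cell with fourfold dilutions (top 12.5 μM), with or without BSA at 10 mg/ml final.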"}, "BSR T7/5 [15]": {"test_system": "BSR T7/5", "experiment": "Inhibition of Nipah virus RNA-dependent RNA polymerase complex activity in BSR T7/5 cells assessed as CAT promoter expression by minireplicon assay", "format": "cell-based", "details": "Henipavirus nipahense", "procedure,_shortened": "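BSR T7/5 cells (T7 polymerase-expressing) transfected with plasmids for Nipah L (0.4 μg), N (1.25 μg), P (0.8 μg) plus 3.5 μg Nipah CAT minigenome reporter; controls lacked L plasmid. Compound added 2 h posttransfection in threefold dilutions (highest 30 μM), DMSO controls.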"}, "Measles morbillivirus [16]": {"test_system": "Measles morbillivirus", "experiment": "Antiviral activity against measles virus assessed as inhibition of viral H and F protein-mediated cell-cell fusion", "format": "functional, organism-based", "procedure,_shortened": "as §1"}, "Measles morbillivirus [17]": {"test_system": "Measles morbillivirus", "experiment": "Antiviral activity against measles virus assessed as inhibition of virus mediated cytopathogenicity at 15 uMby syncytium formation assay", "format": "functional, organism-based", "details": "15 uM"}, "Measles morbillivirus [18]": {"test_system": "Measles morbillivirus", "experiment": "Antiviral activity against measles virus genotype B3-2 assessed as reduction of virus yield", "format": "functional, organism-based", "procedure,_shortened": "as §2"}, "[19]": {"test_system": "Human parainfluenza virus 2", "experiment": "Antiviral activity against human parainfluenza virus 2 assessed as reduction of virus yield at 75 uM", "format": "functional, organism-based", "details": "Human orthorubulavirus 2"}, "Vero": {"test_system": "Vero", "experiment": "Cytotoxicity against african green monkey Vero cells expressing human SLAM assessed as reduction in viable cells at 500 uM after 30 hrs by trypan blue exclusion assay", "format": "cell-based", "details": "chlorocebus sabaeus", "procedure,_shortened": "as §3"}, "[20]": {"test_system": "Measles virus genotype D6", "experiment": "Antiviral activity against measles virus genotype D6 assessed as reduction of virus yield", "format": "functional, organism-based", "details": "Measles morbillivirus", "procedure,_shortened": "as §2"}, "Measles morbillivirus [21]": {"test_system": "Measles morbillivirus", "experiment": "Antiviral activity against measles virus genotype H2 assessed as reduction of virus yield", "format": "functional, organism-based", "procedure,_shortened": "as §2"}, "Measles virus genotype A": {"test_system": "Measles virus genotype A", "experiment": "Antiviral activity against measles virus genotype A assessed as reduction of virus yield", "format": "functional, organism-based", "details": "Measles morbillivirus", "procedure,_shortened": "as §2"}, "Measles morbillivirus [22]": {"test_system": "Measles morbillivirus", "experiment": "Antiviral activity against measles virus genotype G2 assessed as reduction of virus yield", "format": "functional, organism-based", "procedure,_shortened": "as §2"}, "[23]": {"experiment": "Selectivity index, ratio of CC50 for african green monkey Vero cells by trypan blue exclusion assay to IC50 for measles virus Edm", "format": "functional"}},
  "note": "Active and inactive are the calls of the source. No cut-off for these calls is given here.",
  "data": [
    {"smiles": "Cc1ccc2nsnc2c1S(=O)(=O)Nc1ccc(Cl)cc1", "values": [
      {"measurement": "Ratio CC50/EC50", "setting": "[1]", "result": 50},
      {"measurement": "EC50", "setting": "Measles morbillivirus [2]", "result": 2000, "unit": "nM"},
      {"measurement": "CC50", "setting": "[3]", "result": 100000, "unit": "nM"}
    ]},
    {"smiles": "O=C(NC(=O)N(c1ccc(Cl)cc1)S(=O)(=O)c1ccccc1)Nc1ccccc1Cl", "values": [
      {"measurement": "Ratio CC50/EC50", "setting": "[1]", "result": 43.2},
      {"measurement": "EC50", "setting": "Measles morbillivirus [2]", "result": 2800, "unit": "nM"},
      {"measurement": "CC50", "setting": "[3]", "result": 121000, "unit": "nM"}
    ]},
    {"smiles": "Cn1nc(C(F)(F)F)cc1C(=O)Nc1ccc(S(=O)(=O)N2CCCC2)cc1", "values": [
      {"measurement": "Activity", "setting": "Measles morbillivirus [4]", "result": "inactive"},
      {"measurement": "Activity", "setting": "BSR T7/5 [5]", "result": "Active"},
      {"measurement": "EC50", "setting": "Measles morbillivirus [6]", "result": 110, "unit": "nM"},
      {"measurement": "Activity", "setting": "Measles morbillivirus [7]", "result": 99.9, "unit": "%"},
      {"measurement": "Activity", "setting": "Measles morbillivirus [8]", "result": "Active"},
      {"measurement": "EC50", "setting": "Measles morbillivirus [9]", "result": 110, "unit": "nM"},
      {"measurement": "Activity", "setting": "Measles morbillivirus [10]", "result": "inactive"},
      {"measurement": "EC50", "setting": "Measles morbillivirus [11]", "result": 90, "unit": "nM"},
      {"measurement": "Activity", "setting": "Escherichia phage T7", "result": "inactive"},
      {"measurement": "EC50", "setting": "[12]", "result": 80, "unit": "nM"},
      {"measurement": "EC50", "setting": "Morbillivirus canis", "result": 28000, "unit": "nM"},
      {"measurement": "CC50 at 30 h", "setting": "[13]", "result": "> 500000", "unit": "nM"},
      {"measurement": "Activity", "setting": "Measles morbillivirus [14]", "result": "Active"},
      {"measurement": "Activity", "setting": "BSR T7/5 [15]", "result": "inactive"},
      {"measurement": "Activity", "setting": "Measles morbillivirus [16]", "result": "Active"},
      {"measurement": "Activity", "setting": "Measles morbillivirus [17]", "result": "Active"},
      {"measurement": "EC50", "setting": "Measles morbillivirus [18]", "result": 140, "unit": "nM"},
      {"measurement": "EC50", "setting": "[19]", "result": "> 75000", "unit": "nM"},
      {"measurement": "Activity", "setting": "Vero", "result": 20, "unit": "%"},
      {"measurement": "EC50", "setting": "[20]", "result": 100, "unit": "nM"},
      {"measurement": "EC50", "setting": "Measles morbillivirus [2]", "result": 240, "unit": "nM"},
      {"measurement": "EC50", "setting": "Measles morbillivirus [21]", "result": 35, "unit": "nM"},
      {"measurement": "CC50", "setting": "[3]", "result": "> 300000", "unit": "nM"},
      {"measurement": "EC50", "setting": "Measles virus genotype A", "result": 240, "unit": "nM"},
      {"measurement": "EC50", "setting": "Measles morbillivirus [22]", "result": 50, "unit": "nM"}
    ]},
    {"smiles": "Cc1ccc2[nH]c(=O)c(CNS(=O)(=O)c3ccccc3)c(-c3ccccc3)c2c1", "values": [
      {"measurement": "CC50 at 30 h", "setting": "[13]", "result": 71000, "unit": "nM"},
      {"measurement": "Ratio CC50/EC50", "setting": "[1]", "result": ">10"},
      {"measurement": "Ratio CC50/EC50", "setting": "[23]", "result": 4.5},
      {"measurement": "EC50", "setting": "Measles morbillivirus [2]", "result": 15700, "unit": "nM"},
      {"measurement": "CC50", "setting": "[3]", "result": "> 150000", "unit": "nM"}
    ]}
  ]
}
